Most compounds without a hit are left out; they make up all but 4.4% or so of the library.
MsrA act: bovine methionine sulfoxide reductase A activation. purified bovine MsrA, absorbance read-out. activation, % at 10.6 µM. actives 0.3% (n = 360,000). AID 602163; in the data active = activation above about 7.5%;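 also: 0% = vehicle and 100% = reference activator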
TbMetRS inhib: blocks T. brucei methionyl-tRNA synthetase activity; actives 0.4% (n = 360,000); inhibition, % at 11.9 µM; AID 624268; purified T. brucei MetRS, ATP depletion, Kinase-Glo luminescence;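 active = inhibition above a per-plate cutoff of the control wells' mean inhibition plus 3 SD, cut at about 5.5% in these data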;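 also: 0% = DMSO wells median and 100% = median of wells with control inhibitor compound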
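Material: T. brucei methionyl-tRNA synthetase, purified; reagent: substrates ATP, L-methionine and bulk Escherichia coli tRNA; dosing: 11.9 µM single point; timing: 15 min plus 2 h at 25 °C; detection: luminescence of leftover ATP; evaluation: % inhibition; control set: DMSO-only wells as low control; replicates: singlicate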
AHR activator: human AHR activation; P35869; AHR-responsive luciferase reporter cells, luminescence; actives 2.5% (n = 320,000); activation, % at 5 µM; in the data active = activation above about 47%;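 also: 0% = vehicle wells and 100% = reference agonist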
Target sequence (P35869 whole entry, looked up): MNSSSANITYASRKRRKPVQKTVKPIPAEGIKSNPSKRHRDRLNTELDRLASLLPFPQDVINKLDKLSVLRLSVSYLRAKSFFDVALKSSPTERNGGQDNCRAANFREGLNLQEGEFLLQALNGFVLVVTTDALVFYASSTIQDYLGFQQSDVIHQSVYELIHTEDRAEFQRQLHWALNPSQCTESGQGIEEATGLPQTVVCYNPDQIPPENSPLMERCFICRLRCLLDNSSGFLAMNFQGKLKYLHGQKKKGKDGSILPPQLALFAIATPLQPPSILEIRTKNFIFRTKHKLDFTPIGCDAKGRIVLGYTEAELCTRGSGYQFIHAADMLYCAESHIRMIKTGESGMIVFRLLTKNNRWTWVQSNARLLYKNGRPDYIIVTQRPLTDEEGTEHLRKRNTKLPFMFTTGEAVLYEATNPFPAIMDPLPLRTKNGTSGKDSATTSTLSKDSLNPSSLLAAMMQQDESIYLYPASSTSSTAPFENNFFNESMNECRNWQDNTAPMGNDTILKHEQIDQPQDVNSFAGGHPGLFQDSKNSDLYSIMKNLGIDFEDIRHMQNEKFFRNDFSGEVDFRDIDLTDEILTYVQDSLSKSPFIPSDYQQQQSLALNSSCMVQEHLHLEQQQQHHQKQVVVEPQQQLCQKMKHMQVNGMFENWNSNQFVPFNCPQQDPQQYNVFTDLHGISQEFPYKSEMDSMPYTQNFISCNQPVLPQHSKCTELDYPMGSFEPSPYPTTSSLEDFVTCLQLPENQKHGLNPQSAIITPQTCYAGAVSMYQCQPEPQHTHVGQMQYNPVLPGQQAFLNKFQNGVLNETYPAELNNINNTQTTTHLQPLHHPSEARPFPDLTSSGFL
AI-2 QS modul: Vibrio harveyi AI-2 quorum sensing modulation; Vibrio harveyi JMH597 AI-2 luminescence/OD600 ratio, 9 h; stronger effect = lower value; strain lacks LuxN and CqsS sensors; 0 = neutral-control median; activity change, % at 7.5 µM; actives 0.4% (n = 300,000); AID 2094; in the data active = activity change below about -75%, passing the limit was not always enough;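 also: luminescence divided by OD600 gain over 9 h not by final OD600 alone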
m5-HT2A agonist: agonists of mouse serotonin 5-HT2A receptor (HTR2A) | AID 624169 | actives 0.66% (n = 360,000) | CHO-K1 mHTR2A beta-arrestin complementation, luminescence; percent of 30 µM serotonin response | P35363 | activation, % at 7.6 µM;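 active = activation above a run cutoff, the mean activation of all tested compounds plus 3 SD, cut at about 14% in these data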;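 also: 0% = plate median of compound wells and 100% = 30 µM serotonin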
MsrA inh: inhibitors of bovine MsrA. actives 0.75% (n = 360,000). inhibition, % at 15.5 µM. purified bovine MsrA, absorbance read-out; in the data active = inhibition above about 4.5%;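 also: 0% = vehicle wells with enzyme and 100% = reference inhibitor wells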
AHR act cf: confirmation of human aryl hydrocarbon receptor activators. human cells, AHR-responsive luciferase reporter, luminescence. actives 87% (n = 2,300). shares compounds with AHR activator. activation, % at 9 µM; in the data active = activation above about 49%;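 also: HepG2 hepatoma cells carrying a DRE-driven firefly luciferase reporter; 0% = vehicle wells and 100% = reference agonist wells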
PXR act counter: PXR activation, counter-screen for AHR activators; shares compounds with AHR activator; cell-based PXR reporter, luciferase luminescence; activation, % at 11.6 µM; actives 88% (n = 2,300); AID 434939; in the data active = activation above about 11%;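 also: human hepatoma DPX-2 cells expressing full-length human PXR; 0% = DMSO and 100% = reference agonist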
The depositor's hits bear a star; / = no result shown.

SMILES	MsrA act	TbMetRS inhib	AHR activator	AI-2 QS modul	m5-HT2A agonist	MsrA inh	AHR act cf	PXR act counter
CNC(=O)c1ccccc1Nc1ccc(SC(F)F)cc1	-2.6	0.1	113.3*	2.9	-4.1	1.8	96.6*	22.7*
CC(=O)c1ccc(NC(=O)CCCN2C(=O)COc3ccc(C)cc32)cc1	-1.4	-0.5	8.3	8.4	-5.6	0.3	/	/
COc1ccccc1NC(=O)Nc1sccc1-c1nc2ccccc2s1	-3.2	-0.3	32.7	0.6	2.9	0.4	/	/
C[C@@H]1CN([C@@H](C)CO)S(=O)(=O)c2ccc(Br)cc2O[C@H]1CN(C)Cc1ccccn1	-0.3	-1.0	/	/	-2.8	-1.5	/	/
COc1cc2c(cc1OC)/C(=C/c1ccc(Br)cc1)C(=O)OC2	-7.0	0.1	84.8*	8.8	-3.7	3.9	60.1*	14.6*
C[C@@H]1CCCCO[C@H](CN(C)C(=O)CCC(F)(F)F)[C@H](C)CN([C@@H](C)CO)C(=O)c2cc(NS(=O)(=O)c3ccc(Cl)cc3)ccc2O1	/	/	/	/	/	2.8	/	/
CC(=O)c1c(C)[nH]c(C(=O)Nc2nccs2)c1C	-8.0	-0.3	133.5*	8.2	2.8	2.1	73.6*	35.8*
O=C(NC1CCCCC1)C(c1ccccc1F)N(C(=O)c1csnn1)C1CCCC1 (stereo not drawn)	-0.8	-1.4	1.1	3.8	-0.4	-0.1	/	/
COc1ccccc1C(=O)NC(=S)NNC(=O)c1sc2ccccc2c1Cl	-2.3	0.6	19.9	13.3	-0.9	0.2	/	/
Cc1ccc(-c2nc(C(F)(F)F)cc(=O)[nH]2)cc1	-2.3	0.3	-0.5	24.5	12.2	-0.3	/	/
CCOc1ccc(S(=O)(=O)Nc2ccn(C)n2)cc1	-3.6	0.1	-1.0	/	0.9	0.8	/	/
O=c1c2ccccc2nc2oc3ccccc3n12	-5.2	-0.6	94.5*	14.5	-0.5	-0.9	93.2*	16.6*
COc1cc(F)ccc1-c1cc(C(=O)NCc2cc(C(F)(F)F)cc(C(F)(F)F)c2)[nH]n1	-7.5	-0.3	/	/	8.7	-0.7	/	/
Clc1ccc(Nc2nc3ccccc3n3nnnc23)cc1	-1.9	0.4	81.2*	37.4	2.6	0.9	104.3*	50.4*
CNc1nc(N)c([N+](=O)[O-])c(Nc2ccccc2OC)n1	-7.4	-1.2	106.8*	-0.3	-1.3	2.5	92.7*	17.7*
C=CCn1c(O)c(N=NC(=O)c2ccc3c(c2)OCO3)c2ccccc21	-4.6	-1.3	26.9	21.6	-2.0	-0.1	/	/
COCCCNc1nc(-c2ccncc2)nc2ccccc12	-6.0	-1.8	87.8*	-2.6	1.4	2.0	102.9*	55.5*
O=C(CCN1C(=O)c2ccccc2C1=O)Nc1ccc(-c2cn3ccsc3n2)cc1	0.4	0.0	101.7*	15.1	0.0	-0.4	124.7*	24.9*
Cc1cccc(NC(=O)c2ccc(C(=O)c3ccccc3)cc2)n1	-2.8	-0.1	4.8	26.0	-4.0	0.2	/	/
CC(=O)Cc1cc(O)c2ccccc2c1OC(=O)c1ccccc1	-2.4	-0.4	92.6*	6.8	-7.8	0.2	98.0*	16.0*
C=CCn1cc(/C=C2/NC(=O)NC2=O)c2ccccc21	-4.7	1.8	97.0*	-2.6	-3.0	2.0	90.7*	35.3*
O=C(/C=C/c1cccc(Cl)c1)NCCc1ccccc1	-3.7	-0.1	11.7	-24.9	-3.6	-0.8	/	/
O=C(N/N=C/C(Cl)=C/c1ccccc1)c1ccccn1	-8.7	-0.8	6.9	-12.8	-2.0	3.5	/	/
CC1(C)NC(=O)N(CC(=O)OCC(=O)N2CCN(S(=O)(=O)c3ccccc3)CC2)C1=O	-2.1	-0.1	/	/	1.4	2.6	/	/
C#Cc1ccc2c(c1)COc1c3ccccc3nn1-2	-2.1	-0.1	88.2*	8.9	-4.3	-0.5	62.0*	25.0*
SMILES	MsrA act	TbMetRS inhib	AHR activator	AI-2 QS modul	m5-HT2A agonist	MsrA inh	AHR act cf	PXR act counter
CCCNC(=O)C1(C)CCCN(C(=O)c2cc(C)n(C(C)(C)C)n2)C1 (stereo not drawn)	-3.7	-0.3	/	/	2.3	-1.3	/	/
O=C(C1CC(=O)N(c2ccc3c(c2)OCCO3)C1)N1CCN(c2ccccc2O)CC1 (stereo not drawn)	-6.6	-0.5	-1.9	11.5	-6.1	-0.4	/	/
CCN(CC)C(=O)c1sc(NC(=O)c2c(OC)cccc2OC)c(C#N)c1C	-10.4	-1.1	131.9*	15.3	7.7	0.0	91.5*	172.7*
COc1cccc2c(=O)c3cccc(N)c3[nH]c12	-2.7	0.5	80.1*	36.4	0.2	1.1	60.4*	/
Cc1ccc(CN2C(=O)N/C(=C\c3cccn3-c3cccc(C(=O)O)c3)C2=O)cc1	-10.9	-0.7	-1.0	23.8	3.5	3.3	/	/
Cc1ccc2[nH]c(=O)c(-c3nc4cc(C)ccn4c3NCc3ccco3)cc2c1	-1.2	0.1	87.6*	10.4	-0.9	/	74.9*	39.5*
OCCCNc1nc(-c2ccc(Cl)cc2)nc2ccccc12	-1.7	0.3	88.4*	13.2	-2.5	0.7	103.6*	62.1*
O=c1[nH]c(-c2ccc(O)cc2)nc2scc(-c3cccs3)c12	-0.8	0.4	123.9*	3.3	-0.9	0.9	86.5*	22.7*
Cc1cccnc1NC(=S)NC(=O)/C=C/c1ccco1	-4.8	-0.7	16.6	1.4	2.6	2.8	/	/
CN1CCCCC(NC(=O)CCCl)C1=O (stereo not drawn)	/	/	/	/	/	1.0	/	/
COCCN(CCOC)c1nc(-c2ccc(Cl)cc2)nc2ccccc12	-1.8	-0.7	118.0*	/	6.5	0.6	82.8*	69.8*
CCOc1cc(N2CCOCC2)c(OCC)cc1NC(=O)Cn1[nH]c(=O)c2ccccc2c1=O	-3.0	-0.2	5.3	21.3	-1.2	-0.6	/	/
Cn1nc(-c2ccc(Cl)cc2)c2cc(C(=O)N3CCN(c4ccccn4)CC3)sc21	-0.1	0.3	106.2*	12.5	1.7	/	71.2*	45.5*
COc1cccc(-n2c(SCC(=O)NCC3CCCO3)nc3c([nH]c4ccccc43)c2=O)c1 (stereo not drawn)	-3.4	0.1	88.1*	0.1	-1.1	1.4	127.8*	88.6*
CC(C)C[C@H](NC(=O)C1CC(=O)N(c2ccc3c(c2)OCCO3)C1)C(=O)N1CCCCC1 (stereo partly drawn)	-3.2	-0.7	2.6	11.5	-2.3	-0.3	/	/
COc1cccc2sc(Nc3nnc(-c4cccs4)o3)nc12	-9.8	-1.0	106.3*	-165.2*	-5.6	1.1	97.0*	17.9*
N#CC1=C(N)Oc2n[nH]c(-c3ccc(F)cc3)c2C1c1cccc(OC(=O)N2CCOCC2)c1 (stereo not drawn)	-0.7	-0.1	106.2*	10.1	-0.8	-0.9	115.4*	31.6*
COc1cccc(-c2nc(C(N)=O)c3[nH]c(=O)n(-c4ccccc4)c3n2)c1OC	0.1	0.0	87.7*	41.9	4.8	-0.8	61.4*	10.3*
Cc1cc(=O)[nH]c(-c2ccc(C(F)(F)F)cc2)n1	-1.7	-0.3	87.3*	26.8	-2.3	-0.4	113.8*	10.9*

High-throughput results: PubChem BioAssay, several laboratories
